{
  "source": "ChEMBL document CHEMBL1124885",
  "about": "“Resolution, absolute stereochemistry, and enantioselectivity of 2-methyl-4-phenyl-1,2,3,4-tetrahydroisoquinolin-4-ol” (1990)",
  "key": {"Rattus norvegicus [1]": {"organism": "Rattus norvegicus", "test": "Tested for potentiating activity on the responses of rat anococcygeus muscle to norepinephrine (NE)at a concentration of 0 (absence of potentiating compound)", "type": "functional, Muscle tissue", "outline": "(§1)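 Isolated rat anococcygeus muscle. Concentration-response curves to norepinephrine (NE) were run with and without the test compound, and potentiation was judged from the shift at low NE concentrations. pD2 is the negative log of the molar NE concentration giving 50% of maximal response. Activity ratio is the antilog of the pD2 difference with versus without compound, with no compound set at 1.0. n is the number of experiments.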"}, "Rattus norvegicus [2]": {"organism": "Rattus norvegicus", "test": "Tested for potentiating activity on the responses of rat anococcygeus muscle to norepinephrine (NE)at a concentration of 10e-6 M", "type": "functional, Muscle tissue", "outline": "as §1"}, "Rattus norvegicus [3]": {"organism": "Rattus norvegicus", "test": "Tested for potentiating activity on the responses of rat anococcygeus muscle to norepinephrine (NE)at a concentration of 10e-7 M", "type": "functional, Muscle tissue", "outline": "as §1"}, "Rattus norvegicus [4]": {"organism": "Rattus norvegicus", "test": "Tested for potentiating activity on the responses of rat anococcygeus muscle to norepinephrine (NE)at a concentration of 3 x 10e -7 M", "type": "functional, Muscle tissue", "outline": "as §1"}, "Rattus norvegicus [5]": {"organism": "Rattus norvegicus", "test": "Tested for potentiating activity on the responses of rat anococcygeus muscle to norepinephrine (NE)at a concentration of 3 x 10e-6 M", "type": "functional, Muscle tissue", "outline": "as §1"}, "[6]": {"test": "Activity ratio, difference between the pD2 values for NE obtained in the absence and presence at 0 (absence of potentiating compound)", "type": "functional", "outline": "as §1"}, "[7]": {"test": "Activity ratio, difference between the pD2 values for NE obtained in the absence and presence at 10e-6 M", "type": "functional", "outline": "as §1"}, "[8]": {"test": "Activity ratio, difference between the pD2 values for NE obtained in the absence and presence at 10e-7 M", "type": "functional", "outline": "as §1"}, "[9]": {"test": "Activity ratio, difference between the pD2 values for NE obtained in the absence and presence at 3 x 10 E -6 M", "type": "functional", "outline": "as §1"}, "[10]": {"test": "Activity ratio, difference between the pD2 values for NE obtained in the absence and presence at 3 x 10e-7 M", "type": "functional", "outline": "as §1"}, "Rattus norvegicus [11]": {"organism": "Rattus norvegicus", "test": "Tested for potentiating activity on the responses of rat anococcygeus muscle to norepinephrine (NE)at a concentration of 10 E -6 M", "type": "functional, Muscle tissue", "outline": "as §1"}, "Rattus norvegicus [12]": {"organism": "Rattus norvegicus", "test": "Tested for potentiating activity on the responses of rat anococcygeus muscle to norepinephrine (NE)at a concentration of 3 x 10 E -6 M", "type": "functional, Muscle tissue", "outline": "as §1"}, "Rattus norvegicus [13]": {"organism": "Rattus norvegicus", "test": "Tested for potentiating activity on the responses of rat anococcygeus muscle to norepinephrine (NE)at a concentration of 3 x 10 E -7 M", "type": "functional, Muscle tissue", "outline": "as §1"}, "[14]": {"test": "Activity ratio, difference between the pD2 values for NE obtained in the absence and presence at 10 E -6 M", "type": "functional", "outline": "as §1"}, "[15]": {"test": "Activity ratio, difference between the pD2 values for NE obtained in the absence and presence at 3 x 10 E -7 M", "type": "functional", "outline": "as §1"}, "Rattus norvegicus [16]": {"organism": "Rattus norvegicus", "test": "Tested for potentiating activity on the responses of rat anococcygeus muscle to norepinephrine (NE)at a concentration of 10 E -7 M", "type": "functional, Muscle tissue", "outline": "as §1"}, "[17]": {"test": "Activity ratio, difference between the pD2 values for NE obtained in the absence and presence at 10 E -7 M", "type": "functional", "outline": "as §1"}},
  "data": [
    {"smiles": "CN1Cc2ccccc2C(O)(c2ccccc2)C1", "note": "(racemic)", "values": [
      {"measurement": "pD2", "setting": "Rattus norvegicus [1]", "value": 6.25},
      {"measurement": "pD2", "setting": "Rattus norvegicus [2]", "value": 7.18},
      {"measurement": "pD2", "setting": "Rattus norvegicus [3]", "value": 6.42},
      {"measurement": "pD2", "setting": "Rattus norvegicus [4]", "value": 6.73},
      {"measurement": "pD2", "setting": "Rattus norvegicus [5]", "value": 7.5},
      {"measurement": "Ratio", "setting": "[6]", "value": 1},
      {"measurement": "Ratio", "setting": "[7]", "value": 8.5},
      {"measurement": "Ratio", "setting": "[8]", "value": 1.5},
      {"measurement": "Ratio", "setting": "[9]", "value": 17.8},
      {"measurement": "Ratio", "setting": "[10]", "value": 3}
    ]},
    {"smiles": "CN1Cc2ccccc2[C@@](O)(c2ccccc2)C1", "values": [
      {"measurement": "pD2", "setting": "Rattus norvegicus [1]", "value": 6.23},
      {"measurement": "pD2", "setting": "Rattus norvegicus [11]", "value": 6.23},
      {"measurement": "pD2", "setting": "Rattus norvegicus [12]", "value": 6.27},
      {"measurement": "pD2", "setting": "Rattus norvegicus [13]", "value": 6.24},
      {"measurement": "Ratio", "setting": "[6]", "value": 1},
      {"measurement": "Ratio", "setting": "[14]", "value": 1},
      {"measurement": "Ratio", "setting": "[9]", "value": 1.1},
      {"measurement": "Ratio", "setting": "[15]", "value": 1}
    ]},
    {"smiles": "CN1Cc2ccccc2[C@](O)(c2ccccc2)C1", "values": [
      {"measurement": "pD2", "setting": "Rattus norvegicus [1]", "value": 6.23},
      {"measurement": "pD2", "setting": "Rattus norvegicus [11]", "value": 7.28},
      {"measurement": "pD2", "setting": "Rattus norvegicus [16]", "value": 6.6},
      {"measurement": "pD2", "setting": "Rattus norvegicus [12]", "value": 7.56},
      {"measurement": "pD2", "setting": "Rattus norvegicus [13]", "value": 7.01},
      {"measurement": "Ratio", "setting": "[6]", "value": 1},
      {"measurement": "Ratio", "setting": "[14]", "value": 11.2},
      {"measurement": "Ratio", "setting": "[17]", "value": 2.3},
      {"measurement": "Ratio", "setting": "[9]", "value": 21.4},
      {"measurement": "Ratio", "setting": "[15]", "value": 6}
    ]}
  ]
}
